The results in this text go back to ChEMBL document CHEMBL4219151, “Piperidinyl Ureas Chemically Control Defective in Cullin Neddylation 1 (DCN1)-Mediated Cullin Neddylation” (J Med Chem, 2018).

By solubility is commonly meant how much of the substance goes into solution per volume. What is called Kd is the equilibrium constant for the complex coming apart. High values mean lower affinity, low ones higher affinity. As a reminder, the EC50 is the concentration needed to bring the measured effect to its halfway point. As usually defined, the IC50 is the concentration that gives 50% inhibition.

Data set [1] is described as follows: Solubility of the compound at pH 7.4 after 18 hrs by UV-spectroscopy. Type of data set: physicochemical. As to conditions: buffer. The method in brief: (§1)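 Measured in triplicate within at least one experiment; values reported as mean ± standard deviation.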
Data set [2] in a line: Permeability of the compound at 10 uM by PAMPA. Format: ADME. In a few lines:
as §1
Background: The PAMPA barrier holds no transporters, so it reflects passive diffusion.

The target in data set [3] is T1, DCN1-like protein 1 (Homo sapiens, UniProt Q96GG9). Kind of data set: Binding affinity biotinylated human GST-tagged DCN1 by ITC method.
The target of data set [4] is T1, DCN1-like protein 1. Kind of data set: Inhibition of human DCN1-mediated cullin neddylation assessed as reduction in transfer of fluorescein-5-maleimide-tagged NEDD8 from N-terminally acetylated human UBE2M to CUL2-CTD measured for 10 sec by pulse-chase assay.
Another data set concerns BJ. Kind of data set: Growth inhibition of human BJ cells. Format: cell-based. The method in brief: (§2)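 In vitro monolayer proliferation assay in BJ cells (normal fibroblasts lacking DCN1 amplification) and HCC95 cells (squamous cell carcinoma line carrying DCN1 amplification). EC50 is reported as mean ± standard deviation from at least one experiment run in triplicate. A ">" value means less than 50% growth inhibition at the highest concentration tested.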

The subject of the next data set is HCC95. Kind of data set: Growth inhibition of human HCC95 cells. Type of data set: functional, cell-based. The method in brief:
as §2

The target in data set [5] is NEDD8 activating enzyme (Homo sapiens) (UniProt Q8TBC4+Q13564). Kind of data set: Inhibition of human NAE1-UBA3 E1 activating enzyme assessed as reduction in CUL3 neddylation by measuring inhibition of UBE2M thiol-ester formation at 50 uM up to 60 mins by pulse-chase assay. Format: protein-complex assay.
Data set [6] deals with T2, DCN1-like protein 3 (Homo sapiens) (UniProt Q8IWE4).
T2 sequence (whole entry): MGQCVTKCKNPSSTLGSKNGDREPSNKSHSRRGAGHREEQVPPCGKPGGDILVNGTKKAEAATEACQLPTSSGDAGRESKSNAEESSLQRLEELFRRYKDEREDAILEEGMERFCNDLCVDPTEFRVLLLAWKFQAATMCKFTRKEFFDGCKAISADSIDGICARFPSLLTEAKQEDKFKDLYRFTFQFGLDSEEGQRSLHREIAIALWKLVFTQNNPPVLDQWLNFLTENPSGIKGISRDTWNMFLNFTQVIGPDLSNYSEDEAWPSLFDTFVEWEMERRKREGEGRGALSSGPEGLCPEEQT
Kind of data set: Inhibition of human DCN3 stimulated N-terminal cys-tagged NEDD8 transfer from UBE2F to CUL2(CTD)-RBX1 at 10 uM measured up to 2 mins by pulse-chase assay.

Another data set is filed under the species Homo sapiens. Kind of data set: Inhibition of human RBX1-catalyzed CUL2(CTD) neddylation assessed as reduction in transfer of N-terminal cys-tagged NEDD8 from UBE2M to CUL2-CTD at 12.5 uM measured up to 6 mins by pulse-chase assay. The method in brief:
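In vitro pulse-chase monitoring NEDD8 transfer from UBE2M to the CUL2 C-terminal domain, stimulated by DCN1 together with RBX1. The CUL2 domain stands in for cullins 1-5. The assay is a variation of a previously published pulse-chase format, also run against each of the five DCN family members.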

For data set [7], the target named is T1, DCN1-like protein 1.
Data set [8] deals with DCN1-like protein 2 (Homo sapiens) (UniProt Q6PH85). Kind of data set: Inhibition of human DCN2-mediated cullin neddylation assessed as reduction in transfer of fluorescein-5-maleimide-tagged NEDD8 from N-terminally acetylated human UBE2M to CUL2-CTD at 12.5 and 50 uM measured for 10 sec by pulse-chase assay.
The target in data set [9] is T2, DCN1-like protein 3 (Homo sapiens). Kind of data set: Inhibition of human DCN3-mediated cullin neddylation assessed as reduction in transfer of fluorescein-5-maleimide-tagged NEDD8 from N-terminally acetylated human UBE2M to CUL2-CTD at 50 uM measured for 2 mins by pulse-chase assay.
Data set [10] concerns the target T3, DCN1-like protein 4 (Homo sapiens) (UniProt Q92564).
T3 sequence (whole entry): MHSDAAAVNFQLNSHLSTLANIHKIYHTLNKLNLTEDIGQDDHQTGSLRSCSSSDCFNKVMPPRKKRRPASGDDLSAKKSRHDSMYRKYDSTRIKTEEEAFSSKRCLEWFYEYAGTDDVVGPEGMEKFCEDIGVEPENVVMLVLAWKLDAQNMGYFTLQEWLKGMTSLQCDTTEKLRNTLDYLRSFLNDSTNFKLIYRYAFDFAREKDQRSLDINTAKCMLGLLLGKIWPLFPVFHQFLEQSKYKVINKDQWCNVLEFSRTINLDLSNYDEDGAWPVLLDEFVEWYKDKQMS
Kind of data set: Inhibition of human DCN4-mediated cullin neddylation assessed as reduction in transfer of fluorescein-5-maleimide-tagged NEDD8 from N-terminally acetylated human UBE2M to CUL2-CTD at 50 uM measured for 1 min by pulse-chase assay.

The target in data set [11] is T4, DCN1-like protein 5 (Homo sapiens) (UniProt Q9BTE7).
T4 sequence (whole entry): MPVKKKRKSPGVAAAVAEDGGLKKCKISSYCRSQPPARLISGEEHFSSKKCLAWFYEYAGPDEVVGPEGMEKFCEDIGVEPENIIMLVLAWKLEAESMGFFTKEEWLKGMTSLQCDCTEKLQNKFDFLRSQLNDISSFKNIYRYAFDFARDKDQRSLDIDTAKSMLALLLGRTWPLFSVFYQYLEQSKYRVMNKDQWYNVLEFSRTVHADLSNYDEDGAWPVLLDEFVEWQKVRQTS
Kind of data set: Inhibition of human DCN5-mediated cullin neddylation assessed as reduction in transfer of fluorescein-5-maleimide-tagged NEDD8 from N-terminally acetylated human UBE2M to CUL2-CTD at 50 uM measured for 1 min by pulse-chase assay.

Converted amounts (≈) assume the structure as drawn. The source made the active and inactive calls. The rule behind the calls is not given here. Where only a bound is given, the exact number is not on record here.

T1 sequence (Q96GG9 whole entry): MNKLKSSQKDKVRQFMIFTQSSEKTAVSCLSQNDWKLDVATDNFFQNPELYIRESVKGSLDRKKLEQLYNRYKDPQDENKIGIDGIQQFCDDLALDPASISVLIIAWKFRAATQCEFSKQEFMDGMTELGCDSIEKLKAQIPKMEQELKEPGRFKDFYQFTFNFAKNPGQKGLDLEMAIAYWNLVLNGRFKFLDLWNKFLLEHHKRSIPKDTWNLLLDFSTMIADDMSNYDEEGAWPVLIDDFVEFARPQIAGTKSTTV
DCN1-like protein 2 (Homo sapiens), sequence (Q6PH85 whole entry): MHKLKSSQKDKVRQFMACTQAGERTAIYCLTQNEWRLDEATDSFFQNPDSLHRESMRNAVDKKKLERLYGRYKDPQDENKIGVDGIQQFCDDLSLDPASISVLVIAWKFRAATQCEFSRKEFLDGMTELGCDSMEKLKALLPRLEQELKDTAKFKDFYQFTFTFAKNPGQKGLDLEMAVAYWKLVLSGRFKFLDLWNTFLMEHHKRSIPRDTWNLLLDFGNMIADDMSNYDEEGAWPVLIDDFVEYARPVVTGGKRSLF

On to `CCCCN1CCC(N(Cc2ccccc2)C(=O)Nc2cccc(C(F)(F)F)c2)CC1`, for which the solubility at 18 h in data set [1] amounted to 70 µM (≈ 30.3 µg/mL). Also, in [2] (PAMPA, read-out: permeability), the Papp at 10 µM was above 22000 nm/s. Also, at DCN1-like protein 1 [3], the Kd was 0.7 µM. The EC50 on DCN1-like protein 1 [4] is 0.14 µM; with BJ it was above 40 µM; in the data set on HCC95, above 40 µM. For the same compound, the inhibition result (in [5]; in [6]; in the data set listed under Homo sapiens) was “inactive” throughout. The compound further registered an IC50 against DCN1-like protein 1 [7] of 0.26 µM.
Take `CCCC(C)N1CCC(N(Cc2ccccc2)C(=O)Nc2cccc(C(F)(F)F)c2)CC1` (centres undefined): the solubility at 18 h in [1] came out at 57 µM (≈ 25.5 µg/mL). In data set [2] (pampa, 10 µM), this compound showed a permeability of 14000 nm/s. In addition, the Kd on DCN1-like protein 1 [3] is 0.14 µM. Moreover, the inhibition result in data set [8] is “Active”. In addition, the inhibition result (in [9]; in data set [10]; in [11]; in data set [5]; in data set [6]; in the data set listed under Homo sapiens) was “inactive” in each case. The EC50 on DCN1-like protein 1 [4] is 0.079 µM; with BJ, above 40 µM; with HCC95, 47 µM. In addition, at DCN1-like protein 1 [7], 0.062 µM corresponded to half-maximal inhibition (IC50).
